The values below come from ChEMBL document CHEMBL4261642, “Design, synthesis, and ex vivo evaluation of a selective inhibitor for retinaldehyde dehydrogenase enzymes” (Bioorg Med Chem, 2018).

Experiment [1] addresses T1, Retinal dehydrogenase 2 (Gallus gallus) (UniProt O93344).
T1 sequence (whole entry): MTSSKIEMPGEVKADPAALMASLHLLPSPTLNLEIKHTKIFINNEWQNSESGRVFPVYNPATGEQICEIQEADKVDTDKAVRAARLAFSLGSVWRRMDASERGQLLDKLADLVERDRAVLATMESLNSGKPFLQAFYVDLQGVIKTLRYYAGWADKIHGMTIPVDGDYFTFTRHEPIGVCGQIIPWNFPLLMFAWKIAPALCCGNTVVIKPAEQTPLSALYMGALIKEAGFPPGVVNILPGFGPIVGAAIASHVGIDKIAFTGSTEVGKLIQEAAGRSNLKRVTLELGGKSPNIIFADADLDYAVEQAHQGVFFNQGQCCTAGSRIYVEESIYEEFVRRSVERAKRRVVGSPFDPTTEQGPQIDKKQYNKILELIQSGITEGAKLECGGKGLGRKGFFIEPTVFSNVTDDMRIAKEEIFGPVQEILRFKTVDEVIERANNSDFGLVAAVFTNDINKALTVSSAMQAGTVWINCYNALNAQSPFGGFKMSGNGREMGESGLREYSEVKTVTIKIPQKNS
Description: Inhibition of RALDH2 in choroidal cytosol fraction from 4 day recovering chick assessed as inhibition of ATRA synthesis at 0.1 to 6 uM pre-incubated for 20 mins followed by […] addition and measured after 30 mins by HPLC analysis. Put shortly: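 Choroid cytosol fractions (100,000 × g supernatant) from 4-day recovering chick eyes pre-incubated 20 min at 37°C with 0.01–6 μM inhibitor or DMSO. Reaction started with 4 mM NAD+ and 25 μM all-trans-retinaldehyde, 30 min at 37°C. ATRA extracted and quantified by reverse-phase HPLC (350 nm, MS). Two experiments, n = 3–5 each.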

Experiment [2] has as its target T2, Aldehyde dehydrogenase 1A1 (Gallus gallus) (UniProt P27463).
T2 sequence (whole entry): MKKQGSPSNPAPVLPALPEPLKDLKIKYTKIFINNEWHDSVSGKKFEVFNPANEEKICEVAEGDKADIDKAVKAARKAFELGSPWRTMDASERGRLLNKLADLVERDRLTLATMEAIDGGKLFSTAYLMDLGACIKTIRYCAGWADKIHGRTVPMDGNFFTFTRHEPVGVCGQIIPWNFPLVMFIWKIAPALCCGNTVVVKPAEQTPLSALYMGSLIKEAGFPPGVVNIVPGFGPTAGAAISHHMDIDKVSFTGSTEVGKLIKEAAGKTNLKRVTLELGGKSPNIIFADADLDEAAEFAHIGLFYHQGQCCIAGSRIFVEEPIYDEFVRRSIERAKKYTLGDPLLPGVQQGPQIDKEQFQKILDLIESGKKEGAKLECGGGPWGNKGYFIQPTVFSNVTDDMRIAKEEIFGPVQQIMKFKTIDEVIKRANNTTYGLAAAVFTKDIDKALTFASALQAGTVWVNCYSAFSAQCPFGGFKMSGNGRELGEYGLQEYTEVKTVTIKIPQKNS
In words: Irreversible inhibition of N-terminal His6-tagged recombinant chick RALDH1 expressed in Escherichia coli BL21(DE3) cells using RAL as substrate assessed as reduction in enzyme Vmzx preincubated for 20 mins followed by substrate addition and measured after 30 mins in presence of NADH by fluorescence assay.

The target in experiment [3] is T3, Retinal dehydrogenase 2 (Gallus gallus, UniProt O93344).
T3 sequence (O93344 whole entry): T1 sequence (whole entry)
Description: Inhibition of N-terminal His6-tagged recombinant chick RALDH2 expressed in Escherichia coli BL21(DE3) cells using RAL as substrate preincubated for 20 mins followed by substrate addition and measured after 30 mins in presence of NADH by fluorescence assay. A digest of the protocol:
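Purified His-tagged recombinant enzyme in dialysis buffer with 2 mM DTT. Amounts were chick RALDH1 2 μg (0.358 μM), chick RALDH2 0.5 μg (0.091 μM), chick RALDH3 2 μg (0.355 μM) and human RALDH2 1 μg (0.176 μM). Enzyme pre-incubated 20 min at 37°C with 0–10 μM inhibitor in DMSO. Reaction started with final 4 mM NAD+ in pyrophosphate pH 8.2 buffer plus 250 μM retinaldehyde, 30 min at 37°C. NADH read fluorimetrically (Ex/Em 540/590) against a standard curve. Triplicates, 3–5 experiments.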

Experiment [4] deals with T1, Retinal dehydrogenase 2 (Gallus gallus). In words: Inhibition of N-terminal His6-tagged recombinant chick RALDH2 expressed in Escherichia coli BL21(DE3) cells at 250 nM using RAL as substrate assessed as remaining activity preincubated for 80 mins followed by all-trans-retinaldehyde and substrate addition measured after 30 mins in presence of NAD+ by fluorescence assay. Put shortly: (§1)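 Chick RALDH2 (91 nM) pre-incubated with 250 nM inhibitor for 0–80 min at 37°C, alone or with 250 μM retinaldehyde or 250 μM NAD+. Reaction then started with the missing substrate and/or cofactor (250 μM retinaldehyde, 4 mM NAD), 30 min at 37°C. Fluorimetric NADH; % activity remaining. Triplicates.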

Experiment [5] has the same target. In words: Inhibition of N-terminal His6-tagged recombinant chick RALDH2 expressed in Escherichia coli BL21(DE3) cells at 250 nM using RAL as substrate assessed as remaining activity preincubated for 40 mins followed by all-trans-retinaldehyde and substrate addition measured after 30 mins in presence of NAD+ by fluorescence assay. Put shortly:
as §1

For experiment [6] the target is unchanged. In words: Inhibition of chick RALDH2 expressed in doxycycline-inducible HEK293 cells assessed as inhibition of ATRA synthesis at 0.5 uM after 24 hrs in presence of […].
Experiment [7] can be described thus: Inhibition of N-terminal His6-tagged recombinant chick RALDH3 expressed in Escherichia coli BL21(DE3) cells using RAL as substrate measured after 30 mins in presence of NADH by Morrison's plot analysis. Further details: species or system Gallus gallus. Put shortly:
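Ki obtained by fitting the Morrison tight-binding equation to the 20-min pre-incubation retinaldehyde/NADH fluorescence inhibition data. Inputs were enzyme concentration (RALDH1 0.358, RALDH2 0.091, RALDH3 0.355, hRALDH2 0.176 μM), substrate concentration and Km. Triplicates from 3–5 independent experiments.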

The target of experiment [8] is T1, Retinal dehydrogenase 2 (Gallus gallus). Description: Inhibition of N-terminal His6-tagged recombinant chick RALDH2 expressed in Escherichia coli BL21(DE3) cells up to 500 nM using RAL as substrate assessed as Kinact/Ki ratio preincubated up to 40 mins followed by substrate addition and measured after 30 mins in presence of NADH by fluorescence assay. Put shortly: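 Chick RALDH2 pre-incubated 10, 20 and 40 min with 0–500 nM inhibitor, then assayed with retinaldehyde/NAD+ by fluorimetric NADH. kobs taken from linear regression of log % activity remaining versus pre-incubation time. KI and kinact obtained by nonlinear regression of kobs versus inhibitor concentration.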

For experiment [9], the species on record is Gallus gallus. Description: Inhibition of N-terminal His6-tagged recombinant chick RALDH3 expressed in Escherichia coli BL21(DE3) cells at 100 nM using RAL as substrate assessed as Vmax preincubated for 20 mins followed by substrate addition and measured after 30 mins in presence of NADH by fluorescence assay (reference value: 107.3 +/- 15.97 pmol/microM/min).

SMILES strings stand for the structures. Active and inactive are the calls of the source. The calls are words filed in the database; no cut-off is given here.

By inhibition is commonly meant the share of the control response that was lost under treatment. In general, IC50 refers to the midpoint of a concentration-inhibition curve. What is called Ki is a measure of affinity in units of concentration, obtained from inhibition or displacement. As to `CC1=C(/C=C/C(C)=C/C=C/C(C)=C/C(=O)C(Cl)Cl)C(C)(C)CCC1`, the inhibition is 70 to 96% in experiment [1] and 47% in experiment [6]. Besides, the inhibition entry in experiment [2] was “Active”. For the same compound, the 50% inhibitory concentration (IC50) in experiment [3] was determined as 55 nM. The Activity is 16.5% in experiment [4] and 16.3% in experiment [5]. In addition, the inhibitory constant (Ki) in [7] came to 6.74 nM. Moreover, the Ratio in experiment [8] was 124000 M⁻¹ min⁻¹. In addition, the Vmax in experiment [9] is 68.4 pmol/µM/min.
